Active and inactive are the calls of the source. The rule behind the calls is not given here.

The values that follow come from ChEMBL document CHEMBL4342523, “Discovery and Development of S6821 and S7958 as Potent TAS2R8 Antagonists” (J Med Chem, 2020).

For series [1], the target named is T1, Taste receptor type 2 member 14 (Homo sapiens) (UniProt Q9NYV8).
T1 sequence (whole entry): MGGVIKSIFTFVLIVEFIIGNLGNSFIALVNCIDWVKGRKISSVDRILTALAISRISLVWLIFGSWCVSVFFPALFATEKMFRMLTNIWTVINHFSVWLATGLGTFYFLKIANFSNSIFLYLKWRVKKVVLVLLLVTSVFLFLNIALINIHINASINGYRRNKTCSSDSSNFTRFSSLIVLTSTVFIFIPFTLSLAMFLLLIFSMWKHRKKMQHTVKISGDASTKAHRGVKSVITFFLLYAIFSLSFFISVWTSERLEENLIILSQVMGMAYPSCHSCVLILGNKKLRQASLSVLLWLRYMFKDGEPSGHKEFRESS
The series is described as follows: Antagonist activity at recombinant human TAS2R14 transiently expressed in HEK293T co-expressing Galpha16gust44 assessed as inhibition of aristolochic acid-induced intracellular calcium level by measuring remaining activity at 25 uM by fluo-4AM dye based FLIPR assay relative to control. The class given is functional, cell-based. (In general: Calcium assays in cells follow changes in intracellular calcium, usually with a dye or a luminescent sensor.)

For a further series, the system named is Homo sapiens. As to the kind of experiment: In vivo agonist activity at TAS2R14 in human assessed as induction of intrinsic bitterness up to 150 uM in presence of low sodium buffer by 15-point bitterness scale based assay. The format is functional, organism-based. A digest of the protocol:
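Human sensory test: trained external panelists, no food or drink except water ≥1 h before; compound from ethanol stock, final ethanol 0.1% (matched in blanks), in low sodium phosphate buffer pH 7.1 (0.3 mM KCl, 0.5 mM Na2HPO4, 0.175 mM KH2PO4); bitterness rated on 1–15 scale, 15 panelists × 2 replicates, Tukey's test (α = 0.05).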

The nature of series [2]: Stability of the compound in pH 2.8 buffer assessed as parent compound remaining measured after 24 hrs at 100 degC. The class given is physicochemical. The conditions noted are these: read-out: Stability.
Series [3] can be described thus: Stability of the compound in pH 5 buffer assessed as parent compound remaining measured after 24 hrs at room temperature. The class given is physicochemical. The settings on record: read-out: Stability.
The nature of series [4]: Stability of the compound in pH 6.5 buffer assessed as parent compound remaining measured after 30 secs at 140 degC. The class given is physicochemical. The settings on record: read-out: Stability.
Series [5] is described as follows: Stability of the compound in pH 9.3 buffer assessed as parent compound remaining measured after 24 hrs at room temperature. The format is physicochemical. The settings on record: read-out: Stability.
The target in series [6] is T2, Taste receptor type 2 member 8 (Homo sapiens) (UniProt Q9NYW2).
T2 sequence (whole entry): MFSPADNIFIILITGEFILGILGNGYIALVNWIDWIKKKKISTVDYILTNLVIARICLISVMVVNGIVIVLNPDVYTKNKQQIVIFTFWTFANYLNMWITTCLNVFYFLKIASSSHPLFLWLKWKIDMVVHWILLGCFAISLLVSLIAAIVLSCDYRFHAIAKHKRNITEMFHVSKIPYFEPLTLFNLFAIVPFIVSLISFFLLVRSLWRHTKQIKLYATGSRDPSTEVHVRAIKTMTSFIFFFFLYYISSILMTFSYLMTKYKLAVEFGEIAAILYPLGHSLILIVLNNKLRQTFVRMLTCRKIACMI
As to the kind of experiment: Reversible antagonist activity at recombinant human TAS2R8 assessed as recovery of suppression of andrographolide-induced intracellular calcium level at 1 uM preincubated for 60 secs followed by andrographolide addition measured after 5 mins washout period using Fura-2AM dye by cell-based fluorescent microscopic analysis. The class given is functional. A digest of the protocol: (§1)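 TAS2R8 stable cells grown overnight on Matrigel-coated coverslips, loaded with 3 μg/mL Fura-2AM 1 h at RT in HBSS; ratiometric imaging under continuous HBSS perfusion with 100 μM andrographolide. Inhibitor 1 μM applied 60 s before and during agonist; 5 min HBSS washout between applications; only cells with initial ΔF/F > 0.5 analysed; mean and per-cell peak responses, 136 cells, 3 experiments.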

Series [7] addresses Taste receptor type 2 member 14 (Homo sapiens, UniProt Q9NYV8). As to the kind of experiment: Agonist activity at TAS2R14 (unknown origin) by stably expressed cell-based assay.
Series [8] concerns the target T3, Taste receptor type 2 member 1 (Homo sapiens) (UniProt Q9NYW7).
T3 sequence (whole entry): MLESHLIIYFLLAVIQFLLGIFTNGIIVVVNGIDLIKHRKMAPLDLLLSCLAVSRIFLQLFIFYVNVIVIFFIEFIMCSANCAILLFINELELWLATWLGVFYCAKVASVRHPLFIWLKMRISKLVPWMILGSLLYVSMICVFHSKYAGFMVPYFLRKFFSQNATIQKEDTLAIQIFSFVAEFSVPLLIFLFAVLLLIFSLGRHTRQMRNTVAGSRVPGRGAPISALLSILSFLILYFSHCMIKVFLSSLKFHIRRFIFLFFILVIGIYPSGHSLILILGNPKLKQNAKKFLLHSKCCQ
As to the kind of experiment: Agonist activity at TAS2R1 (unknown origin) at 25 uM by transiently expressed cell-based assay.

The nature of series [9]: Maternal toxicity in po dosed Sprague-Dawley rat assessed as effect on embryo and fetal development administered via gavage during gestation period. The settings on record: female, in vivo. The class given is ADME, organism-based.
Series [10] in a line: Stability of the compound in pH 7.1 buffer assessed as parent compound remaining measured after 60 mins at 124 degC. The format is physicochemical. The conditions noted are these: read-out: Stability.
Series [11] in a line: Stability of the compound in pH 7.1 buffer assessed as parent compound remaining measured after 24 hrs at room temperature. The class given is physicochemical. The conditions noted are these: read-out: Stability.
The target in series [12] is Taste receptor type 2 member 5 (Homo sapiens) (UniProt Q9NYW4). As to the kind of experiment: Antagonist activity at recombinant human TAS2R5 transiently expressed in HEK293T co-expressing Galpha16gust44 assessed as inhibition of picoline-induced intracellular calcium level by measuring remaining activity at 25 uM by fluo-4AM dye based FLIPR assay relative to control. The class given is functional, cell-based.
Sequence of Taste receptor type 2 member 5 (Homo sapiens) (Q9NYW4 whole entry): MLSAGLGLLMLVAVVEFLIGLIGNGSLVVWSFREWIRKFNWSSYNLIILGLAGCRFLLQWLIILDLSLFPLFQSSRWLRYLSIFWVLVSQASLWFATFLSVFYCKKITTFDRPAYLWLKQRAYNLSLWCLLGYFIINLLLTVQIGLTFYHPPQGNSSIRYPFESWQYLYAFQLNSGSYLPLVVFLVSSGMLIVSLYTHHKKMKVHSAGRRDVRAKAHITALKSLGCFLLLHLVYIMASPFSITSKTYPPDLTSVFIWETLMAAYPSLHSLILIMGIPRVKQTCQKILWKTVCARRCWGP

Series [13] addresses T2, Taste receptor type 2 member 8 (Homo sapiens). The series is described as follows: Antagonist activity at recombinant human TAS2R8 assessed as inhibition of andrographolide-induced intracellular calcium level at 1 uM preincubated for 60 secs followed by andrographolide addition using Fura-2AM dye by cell-based fluorescent microscopic analysis. The class given is functional. A digest of the protocol: as §1

Series [14] in a line: Drug metabolism in pH 7.1 buffer assessed as hydrolytic opening of hydantoin ring by measuring compound 66 formation measured under heat condition.
Series [15] deals with T4, Taste receptor type 2 member 8 (Homo sapiens, UniProt Q9NYW2).
T4 sequence (Q9NYW2 whole entry): T2 sequence (whole entry)
As to the kind of experiment: Antagonist activity at recombinant human TAS2R8 stably expressed in cells co-expressing Galpha16gust44 assessed as inhibition of andrographolide-induced intracellular calcium level measured for 100 secs by fluo-4 dye based FLIPR assay. The class given is functional, cell-based. A digest of the protocol: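 Recombinant cells stably expressing G16t44 chimera and TAS2R8 (clones isolated by limiting dilution), plated 24 h before assay; loaded with fluo-4 in PBS 60 min, washed, rested 15 min in dark at RT. Andrographolide agonist at its EC80, premixed with antagonist and added together; final DMSO 0.5%. Baseline read 10 s, then fluorescence followed 100 s on FLIPR.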

Series [16] in a line: Maternal toxicity in po dosed Sprague-Dawley rat administered via gavage during gestation period. The format is ADME, organism-based. The settings on record: female, in vivo.
Series [17] can be described thus: Chronic toxicity in po dosed Sprague-Dawley rat administered daily for 90 days. The format is organism-based. The conditions noted are these: in vivo.
For series [18], the target named is Taste receptor type 2 member 1 (Homo sapiens, UniProt Q9NYW7). As to the kind of experiment: Agonist activity at TAS2R1 (unknown origin) by stably expressed cell-based assay.
For series [19], the target named is T1, Taste receptor type 2 member 14 (Homo sapiens). As to the kind of experiment: Agonist activity at TAS2R14 (unknown origin) at 25 uM by transiently expressed cell-based assay.
Series [20] can be described thus: Stability of the compound in pH 5 buffer assessed as parent compound remaining measured after 24 hrs at 100 degC. The settings on record: read-out: Stability. The class given is physicochemical.

As usually defined, the EC50 is the concentration at which the effect is half-maximal. Higher therefore signals weaker potency. A word on the NOAEL: it is the highest tested level that showed no adverse finding. A word on the IC50: it is the midpoint of a concentration-inhibition curve. In the case of `Cc1noc(C)c1Cn1cc(N2C(=O)CN(Cc3cccc(O)c3)C2=O)cn1`, the Activity in [1] worked out at 124%; in series [12], 103%. Also, the outcome in the series with Homo sapiens was inactive. In addition, the remaining at 24 h in series [2] is more than 99%; in series [3], more than 99%; in series [5], 20%; in [11] it was more than 99%; in series [20], more than 99%. For the same compound, the remaining at 0.5 min in [4] is more than 99%. The inhibition entry in [6] and in series [13] was “Active” in each case. Also, the EC50 worked out at 40 µM in [7] and 150 µM in series [18]. Also, the outcome in series [8] and in series [19] was Active. Besides, the NOAEL in series [9] and in series [16] was 1000 mg/kg each time. The remaining at 1 h in series [10] was determined as 89%. Besides, in [14], the Drug metabolism result was “Metabolite detected”. Further, in series [15], the IC50 stood at 0.02 µM. This compound also displayed an NOAEL at 2160 h in series [17] of 100 mg/kg.
As to `Cc1noc(C)c1Cn1cc(N2C(=O)N(Cc3cccc(O)c3)C(C)(C)C2=O)cn1`, the Activity was determined as 97% in series [1] and 100% in series [12]. Besides, in [2], the remaining at 24 h was more than 99%. Also, in series [15], the IC50 is 0.06 µM.
